Test results from ChEMBL document CHEMBL1147809, “Tumor-cell-targeted methionine-enkephalin analogues containing unnatural amino acids: design, synthesis, and in vitro antitumor activity” (2006).

Each compound was assayed on HeLa (assay: Antiproliferative activity against human HeLa cell line at 1000 uM relative to control).
Format: functional
Summary of the method: (§1)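 Cells from ATCC grown as monolayers in DMEM with 10% FBS, 2 mM glutamine, penicillin/streptomycin, 37 °C, 5% CO2. Seeded at 2 × 10^4 cells/mL, and after 24 h the medium was replaced with fresh medium containing compound (water/10% DMSO stock, PBS working dilutions 10^-3 to 10^-6 M). Exposure was 72 h, then MTT read-out. Growth % = (A_peptide − A_blank)/(A_control − A_blank) × 100, with inhibition taken relative to untreated cells. Values are means of three experiments run in triplicate.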
`N[C@@H](Cc1ccc(O)cc1)C(=O)NC1(C(=O)O)C2CC3CC(C2)CC1C3` (some centres undefined) gave an inhibition at 1000 µM of 36.1%. Work on `N[C@@H](Cc1ccc(O)cc1)C(=O)N[C@@H](C(=O)NCC(=O)O)C1C2CC3CC(C2)CC1C3` (some centres undefined) yielded an inhibition at 1000 µM of 28.2%.

The compounds below were run on HBL (assay: Antiproliferative activity against human HBL cell line at 10 uM relative to control).
Format: functional
Summary of the method: as §1
`N[C@@H](Cc1ccc(O)cc1)C(=O)NC1(C(=O)O)C2CC3CC(C2)CC1C3` (some centres undefined) gave an inhibition at 10 µM of 14%. `N[C@@H](Cc1ccc(O)cc1)C(=O)N[C@@H](C(=O)NCC(=O)O)C1C2CC3CC(C2)CC1C3` (some centres undefined) showed an inhibition at 10 µM of 1.2%.

Each compound was assayed on HBL (assay: Antiproliferative activity against human HBL cell line at 100 uM relative to control).
Format: functional
Summary of the method: as §1
`N[C@@H](Cc1ccc(O)cc1)C(=O)NC1(C(=O)O)C2CC3CC(C2)CC1C3` (some centres undefined) showed an inhibition at 100 µM of 7.5%. `N[C@@H](Cc1ccc(O)cc1)C(=O)N[C@@H](C(=O)NCC(=O)O)C1C2CC3CC(C2)CC1C3` (some centres undefined) was tested, and the inhibition at 100 µM was 3.3%.

Each compound was assayed on HBL (assay: Antiproliferative activity against human HBL cell line at 1000 uM relative to control).
Format: functional
Summary of the method: as §1
`N[C@@H](Cc1ccc(O)cc1)C(=O)NC1(C(=O)O)C2CC3CC(C2)CC1C3` (some centres undefined) gave an inhibition at 1000 µM of 14%. `N[C@@H](Cc1ccc(O)cc1)C(=O)N[C@@H](C(=O)NCC(=O)O)C1C2CC3CC(C2)CC1C3` (some centres undefined) gave an inhibition at 1000 µM of 19.4%.

These compounds were tested on HT-29 (assay: Antiproliferative activity against human HT29 cell line at 10 uM relative to control).
Format: functional
Summary of the method: as §1
`N[C@@H](Cc1ccc(O)cc1)C(=O)NC1(C(=O)O)C2CC3CC(C2)CC1C3` (some centres undefined) showed an inhibition at 10 µM of 1.6%. `N[C@@H](Cc1ccc(O)cc1)C(=O)N[C@@H](C(=O)NCC(=O)O)C1C2CC3CC(C2)CC1C3` (some centres undefined) was tested, and the inhibition at 10 µM was 3.8%.

Each compound was assayed on HT-29 (assay: Antiproliferative activity against human HT29 cell line at 100 uM relative to control).
Format: functional
Summary of the method: as §1
Work on `N[C@@H](Cc1ccc(O)cc1)C(=O)NC1(C(=O)O)C2CC3CC(C2)CC1C3` (some centres undefined) yielded an inhibition at 100 µM of 5.4%. Compound `N[C@@H](Cc1ccc(O)cc1)C(=O)N[C@@H](C(=O)NCC(=O)O)C1C2CC3CC(C2)CC1C3` (some centres undefined) has an inhibition at 100 µM of 12.4%.

These compounds were tested on HT-29 (assay: Antiproliferative activity against human HT29 cell line at 1000 uM relative to control).
Format: functional
Summary of the method: as §1
`N[C@@H](Cc1ccc(O)cc1)C(=O)NC1(C(=O)O)C2CC3CC(C2)CC1C3` (some centres undefined) showed an inhibition at 1000 µM of 26.5%. With `N[C@@H](Cc1ccc(O)cc1)C(=O)N[C@@H](C(=O)NCC(=O)O)C1C2CC3CC(C2)CC1C3` (some centres undefined) the inhibition at 1000 µM was 22.4%.

The compounds below were run on SW-620 (assay: Antiproliferative activity against human SW620 cell line at 10 uM relative to control).
Format: functional
Summary of the method: as §1
`N[C@@H](Cc1ccc(O)cc1)C(=O)NC1(C(=O)O)C2CC3CC(C2)CC1C3` (some centres undefined) was tested, and the inhibition at 10 µM was 16.5%. In the case of `N[C@@H](Cc1ccc(O)cc1)C(=O)N[C@@H](C(=O)NCC(=O)O)C1C2CC3CC(C2)CC1C3` (some centres undefined), the inhibition at 10 µM is reported as 13.5%.

What follows are compounds tested on SW-620 (assay: Antiproliferative activity against human SW620 cell line at 100 uM relative to control).
Format: functional
Summary of the method: as §1
Work on `N[C@@H](Cc1ccc(O)cc1)C(=O)NC1(C(=O)O)C2CC3CC(C2)CC1C3` (some centres undefined) yielded an inhibition at 100 µM of 28.1%. Work on `N[C@@H](Cc1ccc(O)cc1)C(=O)N[C@@H](C(=O)NCC(=O)O)C1C2CC3CC(C2)CC1C3` (some centres undefined) yielded an inhibition at 100 µM of 13.5%.

What follows are compounds tested on SW-620 (assay: Antiproliferative activity against human SW620 cell line at 1000 uM relative to control).
Format: functional
Summary of the method: as §1
`N[C@@H](Cc1ccc(O)cc1)C(=O)NC1(C(=O)O)C2CC3CC(C2)CC1C3` (some centres undefined) was tested, and the inhibition at 1000 µM was 58.2%. In the case of `N[C@@H](Cc1ccc(O)cc1)C(=O)N[C@@H](C(=O)NCC(=O)O)C1C2CC3CC(C2)CC1C3` (some centres undefined), the inhibition at 1000 µM is reported as 25.3%.

What follows are compounds tested on Caco-2 (assay: Antiproliferative activity against human Caco-2 cell line at 10 uM relative to control).
Format: functional
Summary of the method: as §1
`N[C@@H](Cc1ccc(O)cc1)C(=O)NC1(C(=O)O)C2CC3CC(C2)CC1C3` (some centres undefined) gave an inhibition at 10 µM of 22.7%. In the case of `N[C@@H](Cc1ccc(O)cc1)C(=O)N[C@@H](C(=O)NCC(=O)O)C1C2CC3CC(C2)CC1C3` (some centres undefined), the inhibition at 10 µM is reported as 6.9%.

The compounds below were run on Caco-2 (assay: Antiproliferative activity against human Caco-2 cell line at 100 uM relative to control).
Format: functional
Summary of the method: as §1
In the case of `N[C@@H](Cc1ccc(O)cc1)C(=O)NC1(C(=O)O)C2CC3CC(C2)CC1C3` (some centres undefined), the inhibition at 100 µM is reported as 18.9%. In the case of `N[C@@H](Cc1ccc(O)cc1)C(=O)N[C@@H](C(=O)NCC(=O)O)C1C2CC3CC(C2)CC1C3` (some centres undefined), the inhibition at 100 µM is reported as 8.1%.

These compounds were tested on Caco-2 (assay: Antiproliferative activity against human Caco-2 cell line at 1000 uM relative to control).
Format: functional
Summary of the method: as §1
For `N[C@@H](Cc1ccc(O)cc1)C(=O)NC1(C(=O)O)C2CC3CC(C2)CC1C3` (some centres undefined), the inhibition at 1000 µM was 26.4%. In the case of `N[C@@H](Cc1ccc(O)cc1)C(=O)N[C@@H](C(=O)NCC(=O)O)C1C2CC3CC(C2)CC1C3` (some centres undefined), the inhibition at 1000 µM is reported as 8.6%.

What follows are compounds tested on MCF7 (assay: Antiproliferative activity against human MCF7 cell line at 10 uM relative to control).
Format: functional
Summary of the method: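 MTT assay on monolayer cells grown in DMEM with 10% FBS, 2 mM glutamine, penicillin and streptomycin, at 37 °C in 5% CO2. Cells were plated at 2 × 10^4 cells/mL on day 0. After 24 h the medium was replaced with fresh medium containing compound (working dilutions in PBS from 10% DMSO/water stock), then incubated 72 h. Percent growth inhibition was calculated against untreated cells after blank subtraction. Values are means of three experiments run in triplicate.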
In the case of `N[C@@H](Cc1ccc(O)cc1)C(=O)NC1(C(=O)O)C2CC3CC(C2)CC1C3` (some centres undefined), the inhibition at 10 µM is reported as 2.4%.

What follows are compounds tested on MCF7 (assay: Antiproliferative activity against human MCF7 cell line at 1000 uM relative to control).
Format: functional
Summary of the method: as §1
With `N[C@@H](Cc1ccc(O)cc1)C(=O)NC1(C(=O)O)C2CC3CC(C2)CC1C3` (some centres undefined) the inhibition at 1000 µM was 7.5%. With `N[C@@H](Cc1ccc(O)cc1)C(=O)N[C@@H](C(=O)NCC(=O)O)C1C2CC3CC(C2)CC1C3` (some centres undefined) the inhibition at 1000 µM was 15.6%.

What follows are compounds tested on HEp-2 (assay: Antiproliferative activity against human HEp2 cell line at 10 uM relative to control).
Format: functional
Summary of the method: as §1
In the case of `N[C@@H](Cc1ccc(O)cc1)C(=O)NC1(C(=O)O)C2CC3CC(C2)CC1C3` (some centres undefined), the inhibition at 10 µM is reported as 19.7%. `N[C@@H](Cc1ccc(O)cc1)C(=O)N[C@@H](C(=O)NCC(=O)O)C1C2CC3CC(C2)CC1C3` (some centres undefined) was tested, and the inhibition at 10 µM was 4.9%.

The compounds below were run on HEp-2 (assay: Antiproliferative activity against human HEp2 cell line at 100 uM relative to control).
Format: functional
Summary of the method: as §1
Work on `N[C@@H](Cc1ccc(O)cc1)C(=O)NC1(C(=O)O)C2CC3CC(C2)CC1C3` (some centres undefined) yielded an inhibition at 100 µM of 24.9%. Compound `N[C@@H](Cc1ccc(O)cc1)C(=O)N[C@@H](C(=O)NCC(=O)O)C1C2CC3CC(C2)CC1C3` (some centres undefined) has an inhibition at 100 µM of 12.6%.

Each compound was assayed on HEp-2 (assay: Antiproliferative activity against human HEp2 cell line at 1000 uM relative to control).
Format: functional
Summary of the method: as §1
Work on `N[C@@H](Cc1ccc(O)cc1)C(=O)NC1(C(=O)O)C2CC3CC(C2)CC1C3` (some centres undefined) yielded an inhibition at 1000 µM of 30.4%. With `N[C@@H](Cc1ccc(O)cc1)C(=O)N[C@@H](C(=O)NCC(=O)O)C1C2CC3CC(C2)CC1C3` (some centres undefined) the inhibition at 1000 µM was 26.4%.

The compounds below were run on HeLa (assay: Antiproliferative activity against human HeLa cell line at 10 uM relative to control).
Format: functional
Summary of the method: as §1
`N[C@@H](Cc1ccc(O)cc1)C(=O)NC1(C(=O)O)C2CC3CC(C2)CC1C3` (some centres undefined) was tested, and the inhibition at 10 µM was 10%. Compound `N[C@@H](Cc1ccc(O)cc1)C(=O)N[C@@H](C(=O)NCC(=O)O)C1C2CC3CC(C2)CC1C3` (some centres undefined) has an inhibition at 10 µM of 11.7%.

The compounds below were run on HeLa (assay: Antiproliferative activity against human HeLa cell line at 100 uM relative to control).
Format: functional
Summary of the method: as §1
`N[C@@H](Cc1ccc(O)cc1)C(=O)NC1(C(=O)O)C2CC3CC(C2)CC1C3` (some centres undefined) showed an inhibition at 100 µM of 8.2%. Work on `N[C@@H](Cc1ccc(O)cc1)C(=O)N[C@@H](C(=O)NCC(=O)O)C1C2CC3CC(C2)CC1C3` (some centres undefined) yielded an inhibition at 100 µM of 11.6%.

What follows are compounds tested on SW-620 (assay: Antiproliferative activity against human SW620 cell line at 1 uM relative to control).
Format: functional
Summary of the method: as §1
`N[C@@H](Cc1ccc(O)cc1)C(=O)NC1(C(=O)O)C2CC3CC(C2)CC1C3` (some centres undefined) was tested, and the inhibition at 1 µM was 12.9%. In the case of `N[C@@H](Cc1ccc(O)cc1)C(=O)N[C@@H](C(=O)NCC(=O)O)C1C2CC3CC(C2)CC1C3` (some centres undefined), the inhibition at 1 µM is reported as 17%.

What follows are compounds tested on Caco-2 (assay: Antiproliferative activity against human Caco-2 cell line at 1 uM relative to control).
Format: functional
Summary of the method: as §1
With `N[C@@H](Cc1ccc(O)cc1)C(=O)NC1(C(=O)O)C2CC3CC(C2)CC1C3` (some centres undefined) the inhibition at 1 µM was 3.5%. Compound `N[C@@H](Cc1ccc(O)cc1)C(=O)N[C@@H](C(=O)NCC(=O)O)C1C2CC3CC(C2)CC1C3` (some centres undefined) has an inhibition at 1 µM of 8.1%.

The compounds below were run on HEp-2 (assay: Antiproliferative activity against human HEp2 cell line at 1 uM relative to control).
Format: functional
Summary of the method: as §1
`N[C@@H](Cc1ccc(O)cc1)C(=O)NC1(C(=O)O)C2CC3CC(C2)CC1C3` (some centres undefined) showed an inhibition at 1 µM of 14.2%. Compound `N[C@@H](Cc1ccc(O)cc1)C(=O)N[C@@H](C(=O)NCC(=O)O)C1C2CC3CC(C2)CC1C3` (some centres undefined) has an inhibition at 1 µM of 4.6%.

Each compound was assayed on HeLa (assay: Antiproliferative activity against human HeLa cell line at 1 uM relative to control).
Format: functional
Summary of the method: as §1
In the case of `N[C@@H](Cc1ccc(O)cc1)C(=O)N[C@@H](C(=O)NCC(=O)O)C1C2CC3CC(C2)CC1C3` (some centres undefined), the inhibition at 1 µM is reported as 11%.

The compounds below were run on HBL (assay: Antiproliferative activity against human HBL cell line at 1 uM relative to control).
Format: functional
Summary of the method: as §1
In the case of `N[C@@H](Cc1ccc(O)cc1)C(=O)NC1(C(=O)O)C2CC3CC(C2)CC1C3` (some centres undefined), the inhibition at 1 µM is reported as 6.5%.

The compounds below were run on HT-29 (assay: Antiproliferative activity against human HT29 cell line at 1 uM relative to control).
Format: functional
Summary of the method: as §1
`N[C@@H](Cc1ccc(O)cc1)C(=O)NC1(C(=O)O)C2CC3CC(C2)CC1C3` (some centres undefined) was tested, and the inhibition at 1 µM was 9.8%. For `N[C@@H](Cc1ccc(O)cc1)C(=O)N[C@@H](C(=O)NCC(=O)O)C1C2CC3CC(C2)CC1C3` (some centres undefined), the inhibition at 1 µM was 7.6%.
